Compounds with a hit are over-represented: about 2.3% of the library has one in this group of screens.
TRPC6 act: mouse TRPC6 channel activators, primary screen, cell-based, HEK293, membrane potential dye; Short transient receptor potential channel 6 (Mus musculus), Q61143; HEK293-TRPC6 membrane potential dye fluorescence; hits give high values; B-score at 10 µM; hit rate 0.13% among 310,000; AID 2550, 2010;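 active means B-score of the integrated fluorescence ratio above library mean plus 3 SD, and starting fluorescence ratio within library mean plus 5 SD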;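 further: higher score means more depolarization so channel activation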
TRPC4 block: inhibitors of mouse TRPC4 channel, primary screen, Fluo4 calcium, HEK293 TRPC4beta/mu-opioid cells; Short transient receptor potential channel 4 (Mus musculus), Q9QUQ5; DAMGO-evoked Fluo4 calcium flux; hits give low values; B-score at 10 µM; hit rate 0.39% among 300,000; AID 2247, 2010;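 active means B-score over 3 SD under the library average, no early fluorescence shift, positive overall ratio signal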
Target sequence (Q9QUQ5 whole entry, looked up): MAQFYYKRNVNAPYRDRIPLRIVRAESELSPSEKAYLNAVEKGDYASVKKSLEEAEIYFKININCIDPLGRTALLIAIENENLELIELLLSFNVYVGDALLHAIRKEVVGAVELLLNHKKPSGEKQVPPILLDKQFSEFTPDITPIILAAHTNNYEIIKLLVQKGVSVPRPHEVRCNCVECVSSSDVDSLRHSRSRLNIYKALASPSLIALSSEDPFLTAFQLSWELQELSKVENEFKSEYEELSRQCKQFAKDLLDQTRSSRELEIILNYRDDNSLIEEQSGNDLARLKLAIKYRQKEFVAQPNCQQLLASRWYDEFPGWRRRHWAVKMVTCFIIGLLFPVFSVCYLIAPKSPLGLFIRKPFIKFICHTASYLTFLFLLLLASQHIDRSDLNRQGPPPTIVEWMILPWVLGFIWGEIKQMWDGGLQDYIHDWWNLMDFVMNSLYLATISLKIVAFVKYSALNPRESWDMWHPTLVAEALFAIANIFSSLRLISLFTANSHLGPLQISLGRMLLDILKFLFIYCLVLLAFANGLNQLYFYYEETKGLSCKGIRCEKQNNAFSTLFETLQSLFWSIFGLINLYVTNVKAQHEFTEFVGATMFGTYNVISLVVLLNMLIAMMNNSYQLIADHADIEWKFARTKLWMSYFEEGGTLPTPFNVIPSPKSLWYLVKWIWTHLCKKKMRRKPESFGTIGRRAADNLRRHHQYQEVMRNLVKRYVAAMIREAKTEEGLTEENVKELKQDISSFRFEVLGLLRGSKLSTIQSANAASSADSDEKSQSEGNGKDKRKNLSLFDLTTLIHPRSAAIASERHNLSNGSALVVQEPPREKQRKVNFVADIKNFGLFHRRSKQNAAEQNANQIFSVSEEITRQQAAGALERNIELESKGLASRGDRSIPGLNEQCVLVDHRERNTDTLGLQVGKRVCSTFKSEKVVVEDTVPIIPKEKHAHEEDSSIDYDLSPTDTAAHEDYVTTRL
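Assay system – HEK293 line stably carrying TRPC4beta and mu-opioid receptor · Doses – single dose · Detection – Fluo4 calcium-dye fluorescence, kinetic read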
TRPC4 potent: positive allosteric modulators of TRPC4, primary screen, cell-based, mouse TRPC4beta, HEK293 mu-opioid, Fluo-4 calcium; Short transient receptor potential channel 4 (Mus musculus), Q9QUQ5; DAMGO EC20, Fluo-4 Ca2+ flux; hits give high values; B-score at 10 µM; hit rate 0.42% among 310,000; AID 2227, 2009;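 active means B-score of calcium response area above 5 SD of library B-scores, with initial fluorescence ratio within 5 SD of library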;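 further: B-score of integrated fluorescence ratio over time as area under calcium response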
TRPC4 act: activators of mouse TRPC4 channel, primary screen, Fluo4 calcium, HEK293 TRPC4beta/mu-opioid cells. Fluo4 calcium fluorescence; hits give high values. Short transient receptor potential channel 4 (Mus musculus), Q9QUQ5. hit rate 0.49% among 310,000. B-score at 10 µM;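 active means B-score above 5 SD of library B-scores, and initial fluorescence ratio not above library mean plus 5 SD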;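 further: positive B-score marks a calcium rise read as TRPC4 activation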
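Assay system: HEK293 cells stably co-expressing mouse TRPC4beta and mu-opioid receptor / Timing: Fluo4 dye loading 45 min at room temperature, 110 s recording / Signal: Fluo4 calcium-sensitive dye fluorescence, kinetic, 1 Hz baseline / Read-out: integrated baseline-normalised fluorescence ratio, converted to per-well B score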
TRPC6 inhibitor: mouse TRPC6 channel inhibitors, primary screen, cell-based, HEK293, membrane potential dye; Short transient receptor potential channel 6 (Mus musculus), Q61143; ACh-evoked depolarization; hits give low values; B-score at 10 µM; hit rate 1.1% among 310,000;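 active means B-score under library mean minus 3 SD, initial fluorescence not abnormally high, positive integrated signal ratio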;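 further: B-score derived from integrated fluorescence ratio over the kinetic read; more negative B-score means stronger inhibition of depolarization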
Active calls of the source: *; i = inactive; . = no result shown.

SMILES	TRPC6 act	TRPC4 block	TRPC4 potent	TRPC4 act	TRPC6 inhibitor
CN1CCN(c2ccc(NC(=O)c3ccc(Br)o3)cc2)CC1	i	-7*	i	i	i
Cc1ccc(C)c(CNS(=O)(=O)c2c(C)[nH]c(C)c2C(=O)N2CCCCC2)c1	i	i	i	i	i
CCC(=O)N1CCc2cc(OC)c(OC)cc2C1COc1ccc(C(=O)OC)cc1 (centres undefined)	i	i	i	i	i
COc1ccc(Cc2nnc(NC(=O)Nc3ccccc3)s2)cc1OC	i	i	i	i	i
COc1cc(/C=N/Nc2ccccn2)ccc1O	i	i	i	i	i
Cc1ccccc1CNS(=O)(=O)c1c(C(=O)N2CCCCC2)c(C)n(C)c1C	i	i	i	i	i
Cc1cccc(Oc2sc(C(=O)c3ccccc3)c(N)c2C#N)c1C	i	i	i	i	i
CCOC(=O)C1CCCN(CC(=O)Nc2c(F)c(F)c(F)c(F)c2F)C1 (centres undefined)	i	i	i	i	i
COc1cc(C(=O)OCC(=O)NCc2ccc(F)cc2)ccc1OCC(C)C	i	i	i	i	i
CN(CC(=O)N1CCN(Cc2ccccc2)CC1)S(=O)(=O)c1cccc2nsnc12	i	i	i	i	i
NC(=O)c1nsc(C(=O)N(Cc2ccco2)C(C(=O)NCc2ccc(F)cc2)c2ccc(O)cc2)c1N (centres undefined)	i	-6*	i	i	i
CN(C)CCNC(=O)c1scc2c1CCCC2	i	i	i	142*	i
CSCCC(NC(=O)c1ccccc1)C(=O)Nc1ccc(NC(C)=O)cc1 (centres undefined)	i	i	i	i	-5.2*
CN(NS(=O)(=O)c1ccccc1)c1nc2ccccc2nc1C(F)(F)F	i	i	i	i	i
Nc1nc(-c2cc3ccccc3o2)cs1	i	i	i	i	i
COc1ccc(F)cc1CN1CCN(C(=O)CCC(=O)Nc2nnc(C(C)C)s2)CC1	i	i	i	69*	i
Cc1ccc(C(=O)C2CCN(S(=O)(=O)c3ccc(C(=O)O)cc3)CC2)cc1	i	i	i	i	i
N#C/C(=C\c1cccc([N+](=O)[O-])c1)C(=O)NCC1CCCO1 (centres undefined)	i	i	12*	i	i
Cc1cc(OCCCCn2ccnc2)cc(C)c1Cl	i	i	i	141*	i
Cc1ccc(OCC(=O)NNC(=S)NC(=O)C(C)(C)C)c(Br)c1	i	i	i	235*	i
CC(=O)Nc1ccc(S(=O)(=O)NC2(C(F)(F)F)C(=O)Nc3c2c(=O)[nH]c(=O)n3Cc2cccnc2)cc1 (centres undefined)	i	i	i	i	i
CC1CCN(C(=O)C2CCN(S(=O)(=O)c3cc(Cl)ccc3Cl)CC2)CC1	i	i	i	i	i
CC(=O)Nc1ccc(/C=N/N2C(=O)NC(C)(c3ccc(OC(F)F)cc3)C2=O)cc1 (centres undefined)	i	i	i	95*	i
Cc1ccc2c(C)c(C(=O)N(Cc3cccs3)C3CCS(=O)(=O)C3)oc2c1 (centres undefined)	i	i	i	61*	i
CCCN(CC(=O)Nc1ccccc1Br)CC(=O)Nc1ccc(F)c(F)c1F	i	i	12*	i	i
SMILES	TRPC6 act	TRPC4 block	TRPC4 potent	TRPC4 act	TRPC6 inhibitor
Cc1ccc(NC(=O)C(NC2CCCC2)c2ccccc2)cc1Cl (centres undefined)	i	i	i	i	i
CN(C)C(CNC(=O)c1ccc(S(=O)(=O)N(C)C)cc1)Cc1ccccc1 (centres undefined)	i	i	i	74*	i
NC(=Nc1ccccc1)NC(=O)c1nc(Cl)c(N)nc1N	i	i	i	i	i
CCCCn1c(NCCO)nc2ccccc21	i	-6*	i	i	i
CCCCCCCCCCCC(=O)NC(C(=O)O)C(O)c1ccccc1 (centres undefined)	i	-6*	i	i	i
CCOc1cccc2sc(N(CCCN(C)C)C(=O)c3ccc(S(=O)(=O)N(CC)Cc4ccccc4)cc3)nc12	i	i	i	i	i
COc1ccccc1N1CCN(C2CCCCC2NS(=O)(=O)c2ccc(Cl)cc2)CC1 (centres undefined)	i	i	i	i	i
C1CCN(c2nc(N3CCCC3)nc(N3CCNCC3)n2)C1	i	i	16*	i	i
COc1cccc(NS(=O)(=O)c2ccc3[nH]cc(C(=O)NCCN4CCOCC4)c(=O)c3c2)c1	i	.	i	i	i
CCCCCN(C(=O)CCC(=O)OC(C)C(=O)NC1CCCCC1)c1c(N)n(CCCC)c(=O)[nH]c1=O (centres undefined)	i	i	i	i	i
Cc1ccc(SC[C@H](Cc2ccccc2)N2CCN(C)CCC2=O)cc1	i	.	i	81*	i
Cc1nn(-c2cc(N3CCCCCC3)ccc2[N+](=O)[O-])c(=O)c2ccccc12	i	i	i	i	i
O=C(NCCN1CCN(c2ccccc2)CC1)c1cccn2c(=O)c3ccccc3nc12	i	i	i	i	i
CCCCn1c(NC(=O)C2CCCCC2)nc2ccccc21	i	i	13*	i	i
CCCN(CCC)CCCNC(=O)CCNS(=O)(=O)c1ccc(Br)cc1	i	i	i	76*	i
CC(=O)N1CCN(C(=O)c2ccc3c(c2)OCCO3)CC1	i	i	i	i	i
CSCc1c(C(=O)NCCc2ccccn2)oc2ccccc12	i	i	12*	i	i
Cc1cc(C)nc(NNS(=O)(=O)c2ccc(F)c(Cl)c2)n1	i	i	17*	i	i
CC(=O)c1ccc(N2CCN(C(=O)c3cc4c(s3)CCCC4)CC2)cc1	i	i	10*	i	i
O=C(CCCNC(=O)c1ccc(Cl)cc1)NCc1ccccc1Cl	i	i	i	i	i
CC1=NN(c2ccccc2)C(=O)/C1=C\C=C1\N(C)c2ccccc2C1(C)C	i	i	i	58*	i
CCOC(=O)c1oc2ccccc2c1NC(=O)CN1CCN(C)CC1	i	i	i	i	i
O=C(NC1CCCC1)c1cc2ccccc2o1	i	i	20*	i	i

Compound activity deposited in PubChem BioAssay by Johns Hopkins Ion Channel Center.
